Where “and” joins values, the source holds several entries; their conditions need not be identical. Identical values can stand only once. Marks after values point to notes of the source that are not given here.
Experiments:
[1] = phase I trial: plasma pharmacokinetics; format: in vivo, human
Method in brief: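 Patients were dosed orally twice daily. Blood was sampled on cycle 1 days 1 and 15 (predose and 0.5, 1, 2, 3, 4, 6 and 8 h postdose), on day 8 (predose), and on cycle 2 day 1 (predose and 2 h). Plasma drug levels were measured by LC-MS/MS. Non-compartmental analysis gave Cmax, tmax and AUC0–8, dose-normalized values, predose concentrations and day 15/day 1 accumulation. Dose proportionality was tested with a power model.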

[2] = tested on: kynurenine and tryptophan in the plasma; assay: phase I trial: plasma kynurenine and tryptophan; format: in vivo, human
Method in brief: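 In this open-label dose-escalation study, patients received the test compound orally twice daily (100–800 mg, three per cohort, 28-day cycles). Plasma was collected on cycle 1 day 1 and day 15 (predose and 1, 2, 4 and 6 h postdose), day 8 (predose), and cycle 2 day 1 (predose and 2 h). Kynurenine and tryptophan were quantified by LC-MS/MS, ratios were calculated, and values were normalized to baseline.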

[3] = 100 to 600 mg two times per day, day 15
[4] = Cycle 1, day 1, 100 mg two times per day, n=3, geometric mean (CV%)
[5] = Cycle 1, day 1, 200 mg two times per day, n=3, geometric mean (CV%)
[6] = Cycle 1, day 1, 400 mg two times per day, n=3, geometric mean (CV%)
[7] = Cycle 1, day 1, 600 mg two times per day, n=3, geometric mean (CV%)
[8] = Cycle 1, day 1, 800 mg two times per day, n=3, geometric mean (CV%)
[9] = Cycle 1, day 8, 100 mg two times per day, n=3, geometric mean (CV%)
[10] = Cycle 1, day 8, 200 mg two times per day, n=3, geometric mean (CV%)
[11] = Cycle 1, day 8, 400 mg two times per day, n=3, geometric mean (CV%)
[12] = Cycle 1, day 8, 600 mg two times per day, n=3, geometric mean (CV%)
[13] = Cycle 1, day 8, 800 mg two times per day, n=3, geometric mean (CV%)
[14] = Cycle 1, day 15, 100 mg two times per day, n=3, geometric mean (CV%)
[15] = Cycle 1, day 15, 200 mg two times per day, n=3, geometric mean (CV%)
[16] = Cycle 1, day 15, 400 mg two times per day, n=3, geometric mean (CV%)
[17] = Cycle 1, day 15, 600 mg two times per day, n=3, geometric mean (CV%)
[18] = Cycle 1, day 15, 800 mg two times per day, n=1, individual value
[19] = Cycle 2, day 1, 100 mg two times per day, n=3, geometric mean (CV%)
[20] = Cycle 2, day 1, 200 mg two times per day, n=2, individual values
[21] = Cycle 2, day 1, 400 mg two times per day, n=3, geometric mean (CV%)
[22] = Cycle 2, day 1, 600 mg two times per day, n=2, individual values
[23] = Cycle 2, day 1, 800 mg two times per day, n=1, individual value

Which results are given for `NS(=O)(=O)[C@H]1CC[C@](F)(CC[C@H]2c3ccccc3-c3cncn32)CC1` [M4112]?
increase of mean exposure with dose [1, 3]: greater than dose-proportional; slope estimate of dose proportionality (power model) [1, 3]: 1.46–1.67; accumulation / autoinduction following two times per day dosing ([1]; 100–600 mg dose range): no appreciable accumulation or evidence of autoinduction; AUC0–8 [1, 4]: 3550 (14.4) ngxh/mL; AUC0–8/dose [1, 4]: 35.5 (14.4) ngxh/mL/mg; Cmax [1, 4]: 806 (9.9) ng/mL; Cmax/dose [1, 4]: 8.06 (9.9) ng/mL/mg; tmax ([1]; Cycle 1, day 1, 100 mg two times per day, n=3, median (min, max)): 1.08 (1.08, 2.12) hours; AUC0–8 [1, 5]: 8740 (13.6) ngxh/mL; AUC0–8/dose [1, 5]: 43.7 (13.6) ngxh/mL/mg; Cmax [1, 5]: 2110 (13.6) ng/mL; Cmax/dose [1, 5]: 10.5 (13.6) ng/mL/mg; tmax ([1]; Cycle 1, day 1, 200 mg two times per day, n=3, median (min, max)): 2.10 (2.07, 3.08) hours; AUC0–8 [1, 6]: 27,700 (21.4) ngxh/mL; AUC0–8/dose [1, 6]: 69.1 (21.4) ngxh/mL/mg; Cmax [1, 6]: 7670 (39.6) ng/mL; Cmax/dose [1, 6]: 19.2 (39.6) ng/mL/mg; tmax ([1]; Cycle 1, day 1, 400 mg two times per day, n=3, median (min, max)): 1.08 (1.07, 1.08) hours; AUC0–8 [1, 7]: 50,400 (7.7) ngxh/mL; AUC0–8/dose [1, 7]: 84.0 (7.7) ngxh/mL/mg; Cmax [1, 7]: 11,700 (24.6) ng/mL; Cmax/dose [1, 7]: 19.6 (24.6) ng/mL/mg; tmax ([1]; Cycle 1, day 1, 600 mg two times per day, n=3, median (min, max)): 1.00 (0.97, 1.07) hours; AUC0–8 [1, 8]: 14,600 (85.1) ngxh/mL; AUC0–8/dose [1, 8]: 18.2 (85.1) ngxh/mL/mg; Cmax [1, 8]: 2770 (83.6) ng/mL; Cmax/dose [1, 8]: 3.47 (83.6) ng/mL/mg; tmax ([1]; Cycle 1, day 1, 800 mg two times per day, n=3, median (min, max)): 2.08 (2.07, 4.12) hours; Cpre [1, 9]: 156 (58.2) ng/mL; Cpre/dose [1, 9]: 1.56 (58.2) ng/mL/mg; Cpre [1, 10]: 96.5 (85.0) ng/mL; Cpre/dose [1, 10]: 0.482 (85.0) ng/mL/mg; Cpre [1, 11]: 1240 (51.6) ng/mL; Cpre/dose [1, 11]: 3.11 (51.6) ng/mL/mg; Cpre [1, 12]: 4410 (54.5) ng/mL; Cpre/dose [1, 12]: 7.35 (54.5) ng/mL/mg; Cpre [1, 13]: 5200 (105.4) ng/mL; Cpre/dose [1, 13]: 6.50 (105.4) ng/mL/mg; AUC0–8 [1, 14]: 4790 (25.4) ngxh/mL; AUC0–8/dose [1, 14]: 47.9 (25.4) ngxh/mL/mg; Cmax [1, 14]: 975 (34.9) ng/mL; Cmax/dose [1, 14]: 9.75 (34.9) ng/mL/mg; Cpre [1, 14]: 221 (20.5) ng/mL; Cpre/dose [1, 14]: 2.21 (20.5) ng/mL/mg; tmax ([1]; Cycle 1, day 15, 100 mg two times per day, n=3, median (min, max)): 3.08 (2.12, 4.13) hour; AUC0–8 [1, 15]: 7580 (11.5) ngxh/mL; AUC0–8/dose [1, 15]: 37.9 (11.5) ngxh/mL/mg; Cmax [1, 15]: 1720 (20.5) ng/mL; Cmax/dose [1, 15]: 8.58 (20.5) ng/mL/mg; Cpre [1, 15]: 199 (53.9) ng/mL; Cpre/dose [1, 15]: 0.997 (53.9) ng/mL/mg; tmax ([1]; Cycle 1, day 15, 200 mg two times per day, n=3, median (min, max)): 2.10 (1.00, 6.08) hour; AUC0–8 [1, 16]: 31,500 (28.8) ngxh/mL; AUC0–8/dose [1, 16]: 78.8 (28.8) ngxh/mL/mg; Cmax [1, 16]: 6560 (27.4) ng/mL; Cmax/dose [1, 16]: 16.4 (27.4) ng/mL/mg; Cpre [1, 16]: 1630 (45.7) ng/mL; Cpre/dose [1, 16]: 4.08 (45.7) ng/mL/mg; tmax ([1]; Cycle 1, day 15, 400 mg two times per day, n=3, median (min, max)): 1.08 (0.50, 3.00) hour; AUC0–8 [1, 17]: 59,500 (12.7) ngxh/mL; AUC0–8/dose [1, 17]: 99.2 (12.7) ngxh/mL/mg; Cmax [1, 17]: 12,100 (2.2) ng/mL; Cmax/dose [1, 17]: 20.2 (2.2) ng/mL/mg; Cpre [1, 17]: 3380 (42.4) ng/mL; Cpre/dose [1, 17]: 5.63 (42.4) ng/mL/mg; tmax ([1]; Cycle 1, day 15, 600 mg two times per day, n=3, median (min, max)): 1.03 (0.93, 2.17) hour; AUC0–8 [1, 18]: 93,200† ngxh/mL; AUC0–8/dose [1, 18]: 116† ngxh/mL/mg; Cmax [1, 18]: 21,100† ng/mL; Cmax/dose [1, 18]: 26.4† ng/mL/mg; Cpre [1, 18]: 9810† ng/mL; Cpre/dose [1, 18]: 12.3† ng/mL/mg; tmax [1, 18]: 2.00† hour; Cpre [1, 19]: 128 (67.7) ng/mL; Cpre/dose [1, 19]: 1.28 (67.7) ng/mL/mg; Cpre [1, 20]: 83.3 ng/mL and 85.2 ng/mL; Cpre/dose [1, 20]: 0.417 ng/mL/mg and 0.426 ng/mL/mg; Cpre [1, 21]: 957 (72.1) ng/mL; Cpre/dose [1, 21]: 2.39 (72.1) ng/mL/mg; Cpre [1, 22]: 1910 ng/mL and 2560 ng/mL; Cpre/dose [1, 22]: 3.18 ng/mL/mg and 4.27 ng/mL/mg; Cpre [1, 23]: 8560† ng/mL; Cpre/dose [1, 23]: 10.7† ng/mL/mg; tmax ([1]; across all dose levels on both days 1 and 15, approximately): 1 to 3 h; M4112 exposure of the 800 mg two times per day cohort ([1]; cycle 1, day 1): initially lower than that of the other dose groups; plasma kynurenine:tryptophan ratio ([2]; cycle 1 day 1, after 6 hours): decrease; decrease in plasma kynurenine levels ([2]; day 1 of cycle 1, up to 6 hours after the first dose, all dose levels): 12%–35; plasma tryptophan levels ([2]; day 1 of cycle 1, 200 mg two times per day and above): increased; plasma kynurenine levels ([2]; day 15 of cycle 1): returned to at least baseline levels
